Source: ChEMBL document CHEMBL1129388, “Structure-activity modifications of the HIV-1 inhibitors (+)-calanolide A and (-)-calanolide B” (J Med Chem, 1996)

How the values were obtained:
CEM-SS [1] = assay: Using the XTT assay for cell viability, inhibitory concentration to protect human lymphoblastoid CEM-SS cells from the cytopathic effects of HIV-1 (RF strain) was determined; type: functional, cell-based
How it was run: (§1)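 Values reported as averages of quadruplicate determinations.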

[2] = Ratio of inhibitory concentration to that of effective concentration for protection of CEM-SS cells from cytopathic effects of HIV-1 (RF strain); type: functional
How it was run: (§2)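 In vitro therapeutic index taken as IC50 divided by EC50.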

CEM-SS [3] = assay: Using the XTT assay for cell viability, effective concentration to protect human lymphoblastoid CEM-SS cells from the cytopathic effects of HIV-1 (RF strain) was determined; type: functional, cell-based; how it was run: as §1
CEM-SS [4] = assay: (§3) Using the XTT assay for cell viability, inhibitory concentration to protect human lymphoblastoid CEM-SS cells from the cytopathic effects of HIV-1 (RF strain) was determined; d - Not independently evaluated; not stable under assay conditions; rapid ly converts to active compound 2 under assay conditions.; type: functional, cell-based
CEM-SS [5] = assay: as §3, with “effective” for “inhibitory”, “rapidl y” for “rapid ly”; type: functional, cell-based
CEM-SS [6] = assay: Ratio of inhibitory concentration to that of effective concentration for protection of CEM-SS cells from cytopathic effects of HIV-1 (RF strain); not measurable; type: functional, cell-based; how it was run: as §2
CEM-SS [7] = assay: Using the XTT assay for cell viability, effective concentration to protect human lymphoblastoid CEM-SS cells from the cytopathic effects of HIV-1 (RF strain) was determined; c - not measurabel; type: functional, cell-based; how it was run: as §1
CEM-SS [8] = assay: Using the XTT assay for cell viability, inhibitory concentration to protect human lymphoblastoid CEM-SS cells from the cytopathic effects of HIV-1 (RF strain) was determined; c - not measurabel; type: functional, cell-based; how it was run: as §1
CEM-SS [9] = assay: Using the XTT assay for cell viability, inhibitory concentration to protect human lymphoblastoid CEM-SS cells from the cytopathic effects of HIV-1 (RF strain) was determined; c - not measurable; type: functional, cell-based; how it was run: as §1
CEM-SS [10] = assay: Using the XTT assay for cell viability, effective concentration to protect human lymphoblastoid CEM-SS cells from the cytopathic effects of HIV-1 (RF strain) was determined; c - not measurable; type: functional, cell-based; how it was run: as §1

Row | Compound | IC50 (CEM-SS [1]) | TI [2] | EC50 (CEM-SS [3]) | further results
1 | CCCc1cc(=O)oc2c3c(c4c(c12)OC(C)(C)CC4)O[C@@H](C)[C@H](C)C3=O | 7.9 µM | 21 | 0.37 µM | 
2 | CCCc1cc(=O)oc2c3c(c4c(c12)OC(C)(C)C=C4)O[C@H](C)[C@@H](C)[C@@H]3O [CALANOLIDE A] | 7.3 µM | 40 | 0.18 µM | 
3 | CCCc1cc(=O)oc2c3c(c4c(c12)OC(C)(C)C=C4)O[C@@H](C)[C@H](C)[C@@H]3F |  |  |  | IC50 (CEM-SS [4]): Not independently evaluated; EC50 (CEM-SS [5]): Not independently evaluated
4 | CCCc1cc(=O)oc2c3c(c4c(c12)OC(C)(C)C=C4)O[C@@H](C)[C@H](C)[C@@H]3O [COSTATOLIDE] | 5.9 µM | 31 | 0.2 µM | 
5 | CCCc1cc(=O)oc2c3c(c4c(c12)OC(C)(C)CC4)O[C@@H](C)[C@H](C)[C@@H]3O [7,8-DIHYDROCALANOLIDE B] | 8.2 µM | 41 | 0.2 µM | 
6 | CCCc1cc(=O)oc2c3c(c4c(c12)OC(C)(C)C=C4)O[C@H](C)[C@@H](C)C3=O | 9.3 µM | 62 | 0.15 µM | 
7 | CCCc1cc(=O)oc2c3c(c4c(c12)OC(C)(C)C=C4)O[C@@H](C)[C@H](C)[C@@H]3S | > 150 µM |  | 8.4 µM | TI (CEM-SS [6]): Not measurable
8 | CCCc1cc(=O)oc2c3c(c4c(c12)OC(C)(C)C=C4)O[C@@H](C)[C@H](C)[C@H]3O [(-)-CALANOLIDE A] |  |  |  | EC50 (CEM-SS [7]): Not measurable; IC50 (CEM-SS [8]): Not measurable
9 | CCCc1cc(=O)oc2c3c(c4c(c12)OC(C)(C)C=C4)O[C@@H](C)[C@H](C)[C@@H]3N=[N+]=[N-] | 5.9 µM | 4 | 1.6 µM | 
10 | CCCc1cc(=O)oc2c3c(c4c(c12)OC(C)(C)CC4)O[C@H](C)C(C)=C3 |  |  |  | IC50 (CEM-SS [9]): Not measurable; EC50 (CEM-SS [10]): Not measurable
11 | CCCc1cc(=O)oc2c3c(c4c(c12)OC(C)(C)CC4)O[C@@H](C)[C@H](C)[C@@H]3N | 5.8 µM | 10 | 0.6 µM | 
12 | CCCc1cc(=O)oc2c3c(c4c(c12)OC(C)(C)C=C4)O[C@@H](C)[C@H](C)C3=O | 8.5 µM | 24 | 0.4 µM | 
13 | CCCc1cc(=O)oc2c3c(c4c(c12)OC(C)(C)CC4)O[C@H](C)[C@@H](C)[C@@H]3O | 5.2 µM | 23 | 0.2 µM | 
